Common to all, as to assay type: cell-based, human
Assay [1] deals with mutant KRAS gene expression (mRNA) in AsPC-1 cells. Description: KRAS expression profile by quantitative real-time PCR. As to conditions: AsPC-1, 2 µM or 4 µM PNAs, 48 h, normalised to GAPDH, n=3.
Assay [2] has as its system RAS protein in AsPC-1 cells. In words: Western blot analysis of RAS protein. The note with it: AsPC-1, PNA-treated 48 h, band intensity of three blots. The procedure, abridged: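 AsPC-1 cells were treated with PNAs for 48 h, then lysed 20 min on ice in RIPA buffer with protease inhibitor and cleared at 13,000 rpm, 10 min, 4 °C. 20 µg protein per lane was resolved by SDS-PAGE and transferred by semi-dry blotting. Blots were blocked 1 h in 5% milk/TBST, probed overnight with anti-Ras antibody, then with peroxidase-conjugated secondary 1 h at room temperature. GAPDH served as reference.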
(In western blotting, separated proteins are transferred to a membrane and probed.)

The test system of assay [3] is AsPC-1 cells. In words: Apoptosis assay using Annexin V/PI double staining. As to conditions: AsPC-1, 2 µM PNA, 48 h; untreated control 7%; mean of n=3. A digest of the protocol:
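AsPC-1 cells (5×10^5) were seeded in six-well plates and transfected the next day with PNAs using lipofectamine, then incubated for 48 h. Adherent and floating cells were harvested by trypsinization, washed, and resuspended in ice-cold binding buffer with FITC-Annexin V and PI. Cells were stained 15 min at room temperature in the dark and analysed by flow cytometry. Data are mean ± standard error, n=3.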

The test system of assay [4] is AsPC-1 cells. Description: Cytotoxicity / viability, XTT assay. The note with it: AsPC-1, 10, 15 or 20 µM gemcitabine, 48 h. In general terms: Formazan colour is commonly taken as a measure of viable cells.

As for CTACGCCATCAGCTCCA-KKK [PNA1], the “effect on mutant KRAS gene expression (mRNA, RT-qPCR)” value (shortened to “effect on mutant KRAS gene expression”) in assay [1] was “weaker effect of PNA1 at 4 µm compared to PNA1 at 1 µM”. In addition, the “RAS protein levels (western blot)” value in assay [2] was “decrease in total RAS protein levels”. Besides, in the assay on AsPC-1 cells [3], the “apoptosis (percentage of apoptotic cells)” value came to 18%.

Turning to CTDCpGCCDTCpDGCTCCpD [PNA14], the “effect on mutant KRAS gene expression” value in assay [1] is “dose-dependent and have a significant effect”. Besides, the “apoptosis (percentage of apoptotic cells)” value with AsPC-1 cells [3] is on record as 20%.

As to CTDCGCCDTCDGCTCCD-KKK [PNA3], the “effect on mutant KRAS gene expression” value in assay [1] was “dose-dependent and have a significant effect”. The “apoptosis (percentage of apoptotic cells)” value with AsPC-1 cells [3] was determined as 20%.

With `Nc1ccn([C@@H]2O[C@H](CO)[C@@H](O)C2(F)F)c(=O)n1` [Gemcitabine], in the assay with AsPC-1 cells [4], the “cell viability (XTT)” value was “total death with no dose response”.

Values taken from PMC8895471 (Oncology Letters, 2022).
